According to ChEMBL document CHEMBL3407339, “A novel series of thiazolyl-pyrazoline derivatives: synthesis and evaluation of antifungal activity, cytotoxicity and genotoxicity” (Eur J Med Chem, 2015):
≈ marks a conversion by molar mass, not a printed value.

Tests used:
Salmonella typhimurium [1] = experiment: Mutagenicity in Salmonella typhimurium TA100 at 1.25 mg/ml after 48 hrs by AMES MPF assay in absence of Sprague-Dawley rat liver microsomal S9 fraction relative to baseline; type: toxicity, organism-based; settings: salmonella enterica subsp. enterica serovar typhimurium
Method in brief: (§1)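 Ames MPF fluctuation test with TA98/TA100. Overnight cultures (37 °C, 14–16 h) mixed with exposure medium; ±Aroclor-1254-induced rat liver S9 (final 4.5% v/v). Compounds in DMSO, 0.156–5 mg/mL. 90 min exposure at 37 °C, then indicator medium; 48 wells per concentration, 48 h at 37 °C, in triplicate. Yellow wells counted; fold induction over baseline (mean + 1 SD of zero-dose control).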

Fusarium solani = experiment: Antifungal activity against Fusarium solani NRRL 13414 after 72 hrs by broth microdilution assay; type: functional; settings: NRRL 13414, 72 h
Method in brief: (§2)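 Compounds dissolved in DMSO, diluted in sterile distilled water from 4 to 0.0039 mg/mL. Molds grown on PDA at 25 °C for 5 days, suspended in double-strength PDB at 10⁵ spores/mL. Incubated at 25 °C for 72 h; mycelial growth read under stereo microscope. MIC = lowest concentration inhibiting visible growth. Ketoconazole reference.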

Aspergillus parasiticus = experiment: Antifungal activity against Aspergillus parasiticus NRRL 465 after 72 hrs by broth microdilution assay; type: functional; settings: NRRL 465, 72 h; method in brief: as §2
Salmonella typhimurium [2] = experiment: Mutagenicity in Salmonella typhimurium TA98 at 5 mg/ml after 48 hrs by AMES MPF assay in absence of Sprague-Dawley rat liver microsomal S9 fraction relative to baseline; type: toxicity, organism-based; settings: salmonella enterica subsp. enterica serovar typhimurium; method in brief: as §1
[3] = Cytotoxicity against mouse NIH/3T3 cells after 24 hrs by XTT assay; type: cell-based; settings: NIH3T3, 24 h
Method in brief: (§3)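 A549 cells in RPMI and NIH/3T3 cells in DMEM, each with fetal calf serum, antibiotics and 7.5% NaHCO₃, at 37 °C, 5% CO₂. Seeded at 20,000 cells/well, 24 h, then compounds added in medium at 500–3.9 doses (final DMSO <0.1%) for 24 h. XTT read after 3 h at 480 nm (ref 680 nm). IC₅₀ by non-linear regression; triplicates; cisplatin control.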

Candida albicans = experiment: Antifungal activity against Candida albicans ATCC 90028 after 48 hrs by broth microdilution assay; type: functional; settings: ATCC 90028, 48 h
Method in brief: (§4)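 Broth microdilution of DMSO stocks serially diluted in sterile water (4 to 0.0039 mg/mL). Yeasts grown on SDA at 37 °C for 24 h, suspended in double-strength PDB at 10⁵ spores/mL. Incubated at 37 °C for 48 h, then sprayed with 0.5% aqueous TTC. MIC = lowest concentration inhibiting visible growth. Ketoconazole reference.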

Salmonella typhimurium [4] = experiment: Mutagenicity in Salmonella typhimurium TA98 at 0.156 mg/ml after 48 hrs by AMES MPF assay in presence of Sprague-Dawley rat liver microsomal S9 fraction relative to baseline; type: toxicity, organism-based; settings: salmonella enterica subsp. enterica serovar typhimurium; method in brief: as §1
Pichia kudriavzevii = experiment: Antifungal activity against Candida krusei NRLL Y 7179 after 48 hrs by broth microdilution assay; type: functional; settings: NRLL Y 7179, 48 h; method in brief: as §4
Salmonella typhimurium [5] = experiment: Mutagenicity in Salmonella typhimurium TA100 at 5 mg/ml after 48 hrs by AMES MPF assay in presence of Sprague-Dawley rat liver microsomal S9 fraction relative to baseline; type: toxicity, organism-based; settings: salmonella enterica subsp. enterica serovar typhimurium; method in brief: as §1
Salmonella typhimurium [6] = experiment: Mutagenicity in Salmonella typhimurium TA98 at 2.5 mg/ml after 48 hrs by AMES MPF assay in presence of Sprague-Dawley rat liver microsomal S9 fraction relative to baseline; type: toxicity, organism-based; settings: salmonella enterica subsp. enterica serovar typhimurium; method in brief: as §1
Salmonella typhimurium [7] = experiment: Mutagenicity in Salmonella typhimurium TA98 at 1.25 mg/ml after 48 hrs by AMES MPF assay in absence of Sprague-Dawley rat liver microsomal S9 fraction relative to baseline; type: toxicity, organism-based; settings: salmonella enterica subsp. enterica serovar typhimurium; method in brief: as §1
Salmonella typhimurium [8] = experiment: Mutagenicity in Salmonella typhimurium TA98 at 2.5 mg/ml after 48 hrs by AMES MPF assay in absence of Sprague-Dawley rat liver microsomal S9 fraction relative to baseline; type: toxicity, organism-based; settings: salmonella enterica subsp. enterica serovar typhimurium; method in brief: as §1
Aspergillus niger = experiment: Antifungal activity against Aspergillus niger ATCC 1094 after 72 hrs by broth microdilution assay; type: functional; settings: ATCC 1094, 72 h; method in brief: as §2
Salmonella typhimurium [9] = experiment: Mutagenicity in Salmonella typhimurium TA100 at 0.625 mg/ml after 48 hrs by AMES MPF assay in presence of Sprague-Dawley rat liver microsomal S9 fraction relative to baseline; type: toxicity, organism-based; settings: salmonella enterica subsp. enterica serovar typhimurium; method in brief: as §1
Candida tropicalis = experiment: Antifungal activity against Candida tropicalis NRLL Y 12968 after 48 hrs by broth microdilution assay; type: functional; settings: NRLL Y 12968, 48 h; method in brief: as §4
Nakaseomyces glabratus = experiment: Antifungal activity against Candida glabrata clinical isolate after 48 hrs by broth microdilution assay; type: functional; method in brief: as §4
Salmonella typhimurium [10] = experiment: Mutagenicity in Salmonella typhimurium TA98 at 0.3125 mg/ml after 48 hrs by AMES MPF assay in presence of Sprague-Dawley rat liver microsomal S9 fraction relative to baseline; type: toxicity, organism-based; settings: salmonella enterica subsp. enterica serovar typhimurium; method in brief: as §1
Salmonella typhimurium [11] = experiment: Mutagenicity in Salmonella typhimurium TA98 at 0.156 mg/ml after 48 hrs by AMES MPF assay in absence of Sprague-Dawley rat liver microsomal S9 fraction relative to baseline; type: toxicity, organism-based; settings: salmonella enterica subsp. enterica serovar typhimurium; method in brief: as §1
Salmonella typhimurium [12] = experiment: Mutagenicity in Salmonella typhimurium TA98 at 1.25 mg/ml after 48 hrs by AMES MPF assay in presence of Sprague-Dawley rat liver microsomal S9 fraction relative to baseline; type: toxicity, organism-based; settings: salmonella enterica subsp. enterica serovar typhimurium; method in brief: as §1
Salmonella typhimurium [13] = experiment: Mutagenicity in Salmonella typhimurium TA100 at 0.3125 mg/ml after 48 hrs by AMES MPF assay in absence of Sprague-Dawley rat liver microsomal S9 fraction relative to baseline; type: toxicity, organism-based; settings: salmonella enterica subsp. enterica serovar typhimurium; method in brief: as §1
Salmonella typhimurium [14] = experiment: Mutagenicity in Salmonella typhimurium TA100 at 0.156 mg/ml after 48 hrs by AMES MPF assay in presence of Sprague-Dawley rat liver microsomal S9 fraction relative to baseline; type: toxicity, organism-based; settings: salmonella enterica subsp. enterica serovar typhimurium; method in brief: as §1
Salmonella typhimurium [15] = experiment: Mutagenicity in Salmonella typhimurium TA98 at 0.625 mg/ml after 48 hrs by AMES MPF assay in presence of Sprague-Dawley rat liver microsomal S9 fraction relative to baseline; type: toxicity, organism-based; settings: salmonella enterica subsp. enterica serovar typhimurium; method in brief: as §1
Salmonella typhimurium [16] = experiment: Mutagenicity in Salmonella typhimurium TA100 at 0.156 mg/ml after 48 hrs by AMES MPF assay in absence of Sprague-Dawley rat liver microsomal S9 fraction relative to baseline; type: toxicity, organism-based; settings: salmonella enterica subsp. enterica serovar typhimurium; method in brief: as §1
Candida parapsilosis = experiment: Antifungal activity against Candida parapsilosis NRLL Y 12696 after 48 hrs by broth microdilution assay; type: functional; settings: Lodderomyces parapsilosis, NRLL Y 12696, 48 h; method in brief: as §4
Salmonella typhimurium [17] = experiment: Mutagenicity in Salmonella typhimurium TA100 at 2.5 mg/ml after 48 hrs by AMES MPF assay in presence of Sprague-Dawley rat liver microsomal S9 fraction relative to baseline; type: toxicity, organism-based; settings: salmonella enterica subsp. enterica serovar typhimurium; method in brief: as §1
Salmonella typhimurium [18] = experiment: Mutagenicity in Salmonella typhimurium TA98 at 0.3125 mg/ml after 48 hrs by AMES MPF assay in absence of Sprague-Dawley rat liver microsomal S9 fraction relative to baseline; type: toxicity, organism-based; settings: salmonella enterica subsp. enterica serovar typhimurium; method in brief: as §1
Salmonella typhimurium [19] = experiment: Mutagenicity in Salmonella typhimurium TA98 at 5 mg/ml after 48 hrs by AMES MPF assay in presence of Sprague-Dawley rat liver microsomal S9 fraction relative to baseline; type: toxicity, organism-based; settings: salmonella enterica subsp. enterica serovar typhimurium; method in brief: as §1
Salmonella typhimurium [20] = experiment: Mutagenicity in Salmonella typhimurium TA100 at 1.25 mg/ml after 48 hrs by AMES MPF assay in presence of Sprague-Dawley rat liver microsomal S9 fraction relative to baseline; type: toxicity, organism-based; settings: salmonella enterica subsp. enterica serovar typhimurium; method in brief: as §1
[Candida] zeylanoides = Antifungal activity against Candida zeylanoides NRLL Y 1774 after 48 hrs by broth microdilution assay; type: functional; settings: Dujonia zeylanoides, NRLL Y 1774, 48 h; method in brief: as §4
Salmonella typhimurium [21] = experiment: Mutagenicity in Salmonella typhimurium TA98 at 0.625 mg/ml after 48 hrs by AMES MPF assay in absence of Sprague-Dawley rat liver microsomal S9 fraction relative to baseline; type: toxicity, organism-based; settings: salmonella enterica subsp. enterica serovar typhimurium; method in brief: as §1
Salmonella typhimurium [22] = experiment: Mutagenicity in Salmonella typhimurium TA100 at 2.5 mg/ml after 48 hrs by AMES MPF assay in absence of Sprague-Dawley rat liver microsomal S9 fraction relative to baseline; type: toxicity, organism-based; settings: salmonella enterica subsp. enterica serovar typhimurium; method in brief: as §1
Salmonella typhimurium [23] = experiment: Mutagenicity in Salmonella typhimurium TA100 at 5 mg/ml after 48 hrs by AMES MPF assay in absence of Sprague-Dawley rat liver microsomal S9 fraction relative to baseline; type: toxicity, organism-based; settings: salmonella enterica subsp. enterica serovar typhimurium; method in brief: as §1
Salmonella typhimurium [24] = experiment: Mutagenicity in Salmonella typhimurium TA100 at 0.625 mg/ml after 48 hrs by AMES MPF assay in absence of Sprague-Dawley rat liver microsomal S9 fraction relative to baseline; type: toxicity, organism-based; settings: salmonella enterica subsp. enterica serovar typhimurium; method in brief: as §1
Aspergillus flavus = experiment: Antifungal activity against Aspergillus flavus NRRL 980 after 72 hrs by broth microdilution assay; type: functional; settings: NRRL 980, 72 h; method in brief: as §2
A549 = experiment: Antiproliferative activity against human A549 cells after 24 hrs by XTT assay; type: functional, cell-based; settings: A549, 24 h; method in brief: as §3
Salmonella typhimurium [25] = experiment: Mutagenicity in Salmonella typhimurium TA100 at 0.3125 mg/ml after 48 hrs by AMES MPF assay in presence of Sprague-Dawley rat liver microsomal S9 fraction relative to baseline; type: toxicity, organism-based; settings: salmonella enterica subsp. enterica serovar typhimurium; method in brief: as §1

## Cc1ccc(C2=NN(c3nc(-c4ccc(C#N)cc4)cs3)C(c3ccc(F)cc3)C2)s1 (stereo unspecified)
Salmonella typhimurium [1]
  fold change (FC): 0.31
Fusarium solani
  MIC: 250 µg/mL (≈ 562 µM)
Aspergillus parasiticus
  MIC: 250 µg/mL (≈ 562 µM)
Salmonella typhimurium [2]
  fold change (FC): 1.33
[3]
  IC50: 250 µg/mL (≈ 562 µM)
Candida albicans
  MIC: 250 µg/mL (≈ 562 µM)
Salmonella typhimurium [4]
  fold change (FC): 0.27
Pichia kudriavzevii
  MIC: 250 µg/mL (≈ 562 µM)
Salmonella typhimurium [5]
  fold change (FC): 1.01
Salmonella typhimurium [6]
  fold change (FC): 0.89
Salmonella typhimurium [7]
  fold change (FC): 1.11
Salmonella typhimurium [8]
  fold change (FC): 1.56
Aspergillus niger
  MIC: 250 µg/mL (≈ 562 µM)
Salmonella typhimurium [9]
  fold change (FC): 0.86
Candida tropicalis
  MIC: 250 µg/mL (≈ 562 µM)
Nakaseomyces glabratus
  MIC: 125 µg/mL (≈ 281 µM)
Salmonella typhimurium [10]
  fold change (FC): 0.18
Salmonella typhimurium [11]
  fold change (FC): 1.78
Salmonella typhimurium [12]
  fold change (FC): 0.44
Salmonella typhimurium [13]
  fold change (FC): 0.74
Salmonella typhimurium [14]
  fold change (FC): 1.01
Salmonella typhimurium [15]
  fold change (FC): 1.07
Salmonella typhimurium [16]
  fold change (FC): 0.8
Candida parapsilosis
  MIC: 250 µg/mL (≈ 562 µM)
Salmonella typhimurium [17]
  fold change (FC): 0.55
Salmonella typhimurium [18]
  fold change (FC): 1.56
Salmonella typhimurium [19]
  fold change (FC): 1.16
Salmonella typhimurium [20]
  fold change (FC): 0.7
[Candida] zeylanoides
  MIC: 250 µg/mL (≈ 562 µM)
Salmonella typhimurium [21]
  fold change (FC): 1.11
Salmonella typhimurium [22]
  fold change (FC): 0.31
Salmonella typhimurium [23]
  fold change (FC): 0.8
Salmonella typhimurium [24]
  fold change (FC): 0.74
Aspergillus flavus
  MIC: 125 µg/mL (≈ 281 µM)
A549
  IC50: 322 µg/mL (≈ 724 µM)
Salmonella typhimurium [25]
  fold change (FC): 0.94
